Results as given in ChEMBL document CHEMBL1147691, “Quinol fatty alcohols as promoters of axonal growth” (Bioorg Med Chem Lett, 2006).

Experiments:
[1] = tested on: Radical scavenging activity; test: Hydroxyl radical scavenging activity by ABTS assay; format: functional
Outline: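 Competition assay for hydroxyl-radical scavenging in ethanolic medium: hydroxyl radicals oxidise ABTS to the stable ABTS•+ radical cation, read by absorbance at 405 nm. IC50 is the concentration giving a 50% decrease in ABTS•+, reported as the mean of three experiments.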

Cortical neurone [2] = test: Growth promoting activity in axon relative to control; format: functional, Mus musculus; design: concentration or dose not given beside the values
Outline: (§1)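 Cortical neurons from E15 mouse embryos, trypsin-dissociated, grown 24 h on poly-L-lysine coverslips (37 °C, 5% CO2). On day 2, compound added for 24 h under the same conditions. On day 3, cells fixed and immunostained with anti-phosphoneurofilament (SMi312) and an Alexa488 secondary. Axonal growth given as % variation from control conditions; means ± SEM.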

Cortical neurone [3] = test: Growth promoting activity in axon at 1 nM; format: functional, Mus musculus; outline: as §1
Cortical neurone [4] = test: Growth promoting activity in axon at 1 nM in presence of 1 ug/ml myelin protein of glial scar; format: functional, Mus musculus; outline: as §1
Cortical neurone [5] = test: Growth promoting activity in axon at 1 nM in presence of 10 ug/ml myelin protein of glial scar; format: functional, Mus musculus; outline: as §1
Cortical neurone [6] = test: Growth promoting activity in axon at 1 nM in presence of 100 ng/ml Sema3A of glial scar; format: functional, Mus musculus; outline: as §1
Cortical neurone [7] = test: Growth promoting activity in axon at 100 nM; format: functional, Mus musculus; outline: as §1
Cortical neurone [8] = test: Growth promoting activity in axon at 100 nM in presence of 1 ug/ml myelin protein of glial scar; format: functional, Mus musculus; outline: as §1
Cortical neurone [9] = test: Growth promoting activity in axon at 100 nM in presence of 10 ug/ml myelin protein of glial scar; format: functional, Mus musculus; outline: as §1
Cortical neurone [10] = test: Growth promoting activity in axon at 100 nM in presence of 100 ng/ml Sema3A of glial scar; format: functional, Mus musculus; outline: as §1

Row | SMILES | IC50 [1] | Activity (Cortical neurone [2]) | also measured
1 | COc1cc(CCCCCCCCCCCCCCCCO)c(OC)c(OC)c1OC |  | 127% | 
2 | COc1cc(CCCCCCCCCCCCCCCCCCO)c(OC)c(OC)c1OC |  | 103% | 
3 | COc1cc(CCCCCCCCCCCCCCCO)c(OC)c(OC)c1OC |  | 158% | 
4 | COc1cc(CCCCCCCCCCCCO)c(OC)c(OC)c1OC |  | 100% | 
5 | COc1ccc(OC)c(CCCCCCCCCCCCCCCCO)c1 | > 10000 µM | 120% | 
6 | COc1ccc(OC)c(CCCCCCCCCCCCCCCCCCO)c1 | > 10000 µM | 109% | 
7 | CC1=C(CCCCCCCCCCCCCCCO)C(C)(C)CCC1=O | > 10000 µM | 150% | Activity (Cortical neurone [7]): 80%; Activity (Cortical neurone [8]): 28.8%; Activity (Cortical neurone [9]): 5%; Activity (Cortical neurone [10]): 10.2%
8 | COc1cc(CCCCCCCCCCCCCCO)c(OC)c(OC)c1OC |  | 108% | 
9 | COc1ccc(OC)c(CCCCCCCCCCCCCCO)c1 | > 10000 µM | 110% | 

Further lines, with some results ahead:

Row | IC50 [1] | SMILES | Activity (Cortical neurone [2]) | also measured
10 | 720 µM | COc1cc(OC)c(OC)cc1CCCCCCCCCCCCCCCCCCO | 106% | 
11 | 720 µM | COc1cc(OC)c(OC)cc1CCCCCCCCCCCCCCO | 109% | 
12 | 720 µM | COc1cc(OC)c(OC)cc1CCCCCCCCCCCCCCCO | 152% | 
13 | > 10000 µM | COc1ccc(OC)c(CCCCCCCCCCCCCCCO)c1 | 181% | Activity (Cortical neurone [3]): 81%; Activity (Cortical neurone [4]): 18.4%; Activity (Cortical neurone [5]): -5.3%; Activity (Cortical neurone [6]): 12.4%
14 | > 10000 µM | COc1ccc(OC)c(CCCCCCCCCCCCO)c1 | 109% | 
15 | 720 µM | COc1cc(OC)c(OC)cc1CCCCCCCCCCCCO | 108% | 
16 | 720 µM | COc1cc(OC)c(OC)cc1CCCCCCCCCCCCCCCCO | 135% | 
17 | 600 µM | Cc1c(C)c2c(c(C)c1O)CCC(C)(C(=O)O)O2 (stereo unspecified) [TROLOX] |  | 
